According to ChEMBL document CHEMBL1158355, “Novel pyridazine derivatives: Synthesis and antimicrobial activity evaluation” (2009):

Columns and labels:
Assay type in all cases: functional
Pseudomonas aeruginosa = test: Antibacterial activity against Pseudomonas aeruginosa at 20 mg/mL by agar diffusion method
Outline: (§1)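 Agar diffusion assay with test solutions at 20 mg/mL in DMSO, run alongside tetracycline as reference. Read-out is the diameter of the inhibition zone in mm, reported as an average.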

Enterococcus faecalis = test: Antibacterial activity against Streptococcus faecalis at 20 mg/mL by agar diffusion method; outline: as §1
Staphylococcus aureus = test: Antibacterial activity against Staphylococcus aureus at 20 mg/mL by agar diffusion method; outline: as §1
Escherichia coli = test: Antibacterial activity against Escherichia coli at 20 mg/mL by agar diffusion method; outline: as §1

| Structure (SMILES) | diameter of the inhibition zone (DIZ) (Pseudomonas aeruginosa) [mm] | diameter of the inhibition zone (DIZ) (Enterococcus faecalis) [mm] | diameter of the inhibition zone (DIZ) (Staphylococcus aureus) [mm] | diameter of the inhibition zone (DIZ) (Escherichia coli) [mm] |
| --- | --- | --- | --- | --- |
| COc1ccccc1Cc1cc(-c2ccc(Cl)cc2)n[nH]/c1=N/N=C/c1ccc(OCCOc2ccc(C=O)cc2OC)c(OC)c1 | 13 | 12 | 12 | 13 |
| COc1ccccc1Cc1cc(-c2ccccc2)n[nH]/c1=N/N=C/c1ccc(OCCOc2ccc(C=O)cc2)cc1 | 13 | 12 | 14 | 12 |
| COc1ccc(-c2cc(Cc3ccccc3OC)/c(=N/N=C/c3ccc(OC(C)=O)c(OC)c3)[nH]n2)cc1 | 12 | 13 | 14 | 15 |
| COc1ccc(-c2cc(Cc3ccccc3OC)/c(=N/N=C(\c3ccccc3)c3ccccc3C(=O)O)[nH]n2)cc1 | 17 | 17 | 18 | 16 |
| COc1ccc(-c2cc(Cc3ccccc3OC)/c(=N/N=C/c3ccc(O)c(OC)c3)[nH]n2)cc1 | 13 | 12 | 12 | 12 |
| COc1ccc(-c2cc(Cc3ccccc3OC)/c(=N/N=C/C(O)C(O)C(O)CO)[nH]n2)cc1 (configuration not stated) | 11 | 12 | 12 | 12 |
| COc1ccccc1Cc1cc(-c2ccccc2)n[nH]/c1=N\N=C(C)C | 15 | 16 | 16 | 15 |
| COc1ccccc1Cc1cc(-c2ccc(C)cc2)n[nH]/c1=N/N=C/C(OC(C)=O)C(OC(C)=O)C(COC(C)=O)OC(C)=O (configuration not stated) | 12 | 13 | 13 | 13 |
| COc1ccccc1Cc1cc(-c2ccc(C)cc2)n[nH]\c1=N/N=C(C)/C(C)=N/N=c1/[nH]nc(-c2ccc(C)cc2)cc1Cc1ccccc1OC | 14 | 13 | 14 | 13 |
| COc1ccc(-c2cc(Cc3ccccc3OC)/c(=N\N=C\C(OC(C)=O)C(OC(C)=O)C(OC(C)=O)C(COC(C)=O)OC(C)=O)[nH]n2)cc1 (configuration not stated) | 13 | 14 | 13 | 14 |
| COc1ccccc1Cc1cc(-c2ccccc2)n[nH]/c1=N/N=C/c1cc(OC)c(OCCOc2c(OC)cc(C=O)cc2OC)c(OC)c1 | 14 | 13 | 14 | 12 |
| COc1ccccc1Cc1cc(-c2ccccc2)n[nH]/c1=N\N=C(c1ccccc1)c1ccccc1 | 13 | 13 | 13 | 12 |
| COc1ccc(-c2cc(Cc3ccccc3OC)/c(=N\N=C\c3ccc(OCCOc4ccc(C=O)cc4OC)c(OC)c3)[nH]n2)cc1 | 10 | 10 | 10 | 11 |
| COc1ccccc1Cc1cc(-c2ccccc2)n[nH]/c1=N\N=C(/C)c1ccccc1 | 12 | 13 | 13 | 12 |
| COc1ccccc1Cc1cc(-c2ccc(Cl)cc2)n[nH]/c1=N\N=C\C(O)C(O)C(O)CO (configuration not stated) | 15 | 17 | 16 | 16 |
| COc1ccc(-c2cc(Cc3ccccc3OC)/c(=N/N=C(\C)C(C)=O)[nH]n2)cc1 | 13 | 13 | 13 | 13 |
| COc1ccc(-c2cc(Cc3ccccc3OC)/c(=N/N=C/C(O)C(O)C(O)C(O)CO)[nH]n2)cc1 (configuration not stated) | 14 | 15 | 16 | 15 |
| CN(C)[C@@H]1C(O)=C(C(N)=O)C(=O)[C@@]2(O)C(O)=C3C(=O)c4c(O)cccc4[C@@](C)(O)[C@H]3C[C@@H]12 [TETRACYCLINE] | 24 | 26 | 20 | 22 |
